Series [1] deals with Trypanosoma cruzi. As to the kind of experiment: Antitrypanosomal activity against Trypanosoma cruzi MHOM/Pe/2011/Arequipa DTU 5 trypamastigotes infected in Balb/c mouse assessed as reduction in parasitaemia level at 20 mg/kg, po once daily for 5 consecutive days starting from day 10 post infection measured on day 23 post infection by Neubauer chamber method relative to control. It is filed as functional. Set-up: scale not given: the % may be the effect or the level left. The essentials: (§1)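 Six female BALB/c mice per group, infected i.p. with 5 x 10^5 Arequipa bloodstream trypomastigotes in PBS. Oral dosing once daily for 5 days from day 10 pi, 20 mg·kg-1 per day in aqueous 5 % DMSO/0.5 % HPMC, vehicle to controls. Blood trypomastigotes counted in a Neubauer chamber (parasites·mL-1); means ± SD.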

The subject of series [2] is Trypanosoma cruzi. As to the kind of experiment: Antitrypanosomal activity against Trypanosoma cruzi MHOM/Pe/2011/Arequipa DTU 5 trypamastigotes infected in Balb/c mouse assessed as reduction in parasitaemia level at 20 mg/kg, po once daily for 5 consecutive days starting from day 10 post infection measured on day 47 post infection by Neubauer chamber method. It is filed as functional, organism-based. The essentials:
as §1

Series [3] relates to Trypanosoma cruzi. As to the kind of experiment: Antitrypanosomal activity against Trypanosoma cruzi MHOM/Pe/2011/Arequipa DTU 5 trypamastigotes infected in Balb/c mouse assessed as reduction in parasitaemia reactivation in heart tissue at 20 mg/kg, po pretreated once daily for 5 consecutive days starting from day 10 post infection followed by cyclophosphamide-induced immunosuppression on day 100 post infection every 4 days for a maximum of 3 doses measured on day 127 post infection by PCR method. In kind it is functional. Also noted: scale not given: the % may be the effect or the level left. The essentials: (§2)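 Necropsy on day 127 pi after oral treatment and cyclophosphamide immunosuppression. Tissue DNA was amplified by PCR targeting the ~300 bp T. cruzi SOD gene, 200 nM each primer, 30 cycles with 55.5 °C annealing. Products run on 2 % agarose; positive organs counted out of six mice.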

In series [4] the test system is Trypanosoma cruzi. Briefly: Antitrypanosomal activity against Trypanosoma cruzi MHOM/Pe/2011/Arequipa DTU 5 trypamastigotes infected in Balb/c mouse assessed as reduction in parasitaemia reactivation in stomach tissue at 20 mg/kg, po pretreated once daily for 5 consecutive days starting from day 10 post infection followed by cyclophosphamide-induced immunosuppression on day 100 post infection every 4 days for a maximum of 3 doses measured on day 127 post infection by PCR method. Also noted: scale not given: the % may be the effect or the level left. It is filed as functional.

Series [5] relates to Trypanosoma cruzi. As to the kind of experiment: Antitrypanosomal activity against Trypanosoma cruzi MHOM/Pe/2011/Arequipa DTU 5 trypamastigotes infected in Balb/c mouse assessed as reduction in splenomegaly at 20 mg/kg, po once daily for 5 consecutive days starting from day 10 post infection measured on day 127 post infection relative to control. In kind it is functional, organism-based.

The test system of series [6] is Mus musculus. Briefly: Nephrotoxicity in Balb/c mouse infected with Trypanosoma cruzi MHOM/Pe/2011/Arequipa DTU 5 trypamastigotes assessed as decrease in urea level in serum at 20 mg/kg, po once daily for 5 consecutive days starting from day 10 post infection measured on day 16 post infection by biochemical analysis relative to control. It is filed as toxicity, organism-based. Also noted: scale not given: the % may be the effect or the level left. As to conditions: in vivo.

Series [7] concerns Mus musculus. As to the kind of experiment: Nephrotoxicity in Balb/c mouse infected with Trypanosoma cruzi MHOM/Pe/2011/Arequipa DTU 5 trypamastigotes assessed as decrease in urea level in serum at 20 mg/kg, po once daily for 5 consecutive days starting from day 10 post infection measured on day 127 post infection by biochemical analysis relative to control. It is filed as toxicity, organism-based. Also noted: scale not given: the % may be the effect or the level left. The following applies: in vivo.

Series [8] deals with Mus musculus. Briefly: Cardiotoxicity in Balb/c mouse infected with Trypanosoma cruzi MHOM/Pe/2011/Arequipa DTU 5 trypamastigotes assessed as change in ratio of creatine kinase in muscle to brain at 20 mg/kg, po once daily for 5 consecutive days starting from day 10 post infection measured on day 16 post infection by biochemical analysis relative to control. In kind it is toxicity, organism-based. The following applies: in vivo. The essentials:
(§3)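 Serum clinical chemistry in Arequipa-infected female BALB/c mice. Oral 20 mg·kg-1 per day for 5 days, started day 10 or day 75 pi. Samples taken at day 16 pi or day 81 pi, and on necropsy day. Markers: CK-MB and LDH (U/L), AST, ALT and alkaline phosphatase (U/L), total bilirubin. Results scored relative to infected untreated controls; uninfected reference n = 15.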

Series [9] has as its system Mus musculus. As to the kind of experiment: Hepatotoxicity in Balb/c mouse infected with Trypanosoma cruzi MHOM/Pe/2011/Arequipa DTU 5 trypamastigotes assessed as increase in ratio of serum AST to GOT level at 20 mg/kg, po once daily for 5 consecutive days starting from day 75 post infection measured on day 81 post infection by biochemical analysis relative to control. In kind it is toxicity, organism-based. The following applies: in vivo.

In series [10] the test system is Mus musculus. Briefly: Hepatotoxicity in Balb/c mouse infected with Trypanosoma cruzi MHOM/Pe/2011/Arequipa DTU 5 trypamastigotes assessed as increase in total bilirubin level at 20 mg/kg, po once daily for 5 consecutive days starting from day 10 post infection measured on day 127 post infection by biochemical analysis relative to control. In kind it is toxicity, organism-based. The following applies: in vivo.

For series [11], the system named is Mus musculus. Briefly: Cardiotoxicity in Balb/c mouse infected with Trypanosoma cruzi MHOM/Pe/2011/Arequipa DTU 5 trypamastigotes assessed as change in serum LDH level at […], po once daily for 5 consecutive days starting from day 75 post infection measured on day 81 post infection by biochemical analysis relative to control. In kind it is toxicity, organism-based. The following applies: in vivo. The essentials: as §3

The test system of series [12] is Mus musculus. As to the kind of experiment: Hepatotoxicity in Balb/c mouse infected with Trypanosoma cruzi MHOM/Pe/2011/Arequipa DTU 5 trypamastigotes assessed as increase in ratio of serum AST to GOT level at […], po once daily for 5 consecutive days starting from day 75 post infection measured on day 127 post infection by biochemical analysis relative to control. It is filed as toxicity, organism-based. The following applies: in vivo.

Series [13] relates to Trypanosoma cruzi. As to the kind of experiment: Antitrypanosomal activity against Trypanosoma cruzi MHOM/Pe/2011/Arequipa DTU 5 trypamastigotes infected in Balb/c mouse assessed as reduction in parasitaemia reactivation in bone marrow tissue at 100 mg/kg, po pretreated once daily for 5 consecutive days starting from day 75 post infection followed by cyclophosphamide-induced immunosuppression on day 100 post infection every 4 days for a maximum of 3 doses measured on day 127 post infection by PCR method. It is filed as functional. Set-up: scale not given: the % may be the effect or the level left. The essentials: as §2

The subject of series [14] is Trypanosoma cruzi. As to the kind of experiment: Antitrypanosomal activity against Trypanosoma cruzi MHOM/Pe/2011/Arequipa DTU 5 trypamastigotes infected in Balb/c mouse assessed as reduction in parasitaemia reactivation in lung tissue at 100 mg/kg, po pretreated once daily for 5 consecutive days starting from day 75 post infection followed by cyclophosphamide-induced immunosuppression on day 100 post infection every 4 days for a maximum of 3 doses measured on day 127 post infection by PCR method. It is filed as functional. Set-up: scale not given: the % may be the effect or the level left. The essentials:
as §2

The subject of series [15] is Trypanosoma cruzi. As to the kind of experiment: Antitrypanosomal activity against Trypanosoma cruzi MHOM/Pe/2011/Arequipa DTU 5 trypamastigotes infected in Balb/c mouse assessed as reduction in parasitaemia reactivation in adipose tissue at 100 mg/kg, po pretreated once daily for 5 consecutive days starting from day 10 post infection followed by cyclophosphamide-induced immunosuppression on day 100 post infection every 4 days for a maximum of 3 doses measured on day 127 post infection by PCR method. In kind it is functional. Also noted: scale not given: the % may be the effect or the level left. As to conditions: pooled result: one value given for 9 cell lines, strains, targets or settings. The essentials:
as §2

Series [16] has as its system Trypanosoma cruzi. As to the kind of experiment: Antitrypanosomal activity against Trypanosoma cruzi MHOM/Pe/2011/Arequipa DTU 5 trypamastigotes infected in Balb/c mouse assessed as parasitaemia reactivation at 100 mg/kg, po pretreated once daily for 5 consecutive days starting from day 10 post infection followed by cyclophosphamide-induced immunosuppression on day 100 post infection every 4 days for a maximum of 3 doses measured up to 1 week post immunosuppression by Neubauer chamber method. In kind it is functional.

Series [17] relates to Mus musculus. Briefly: Hepatotoxicity in Balb/c mouse infected with Trypanosoma cruzi MHOM/Pe/2011/Arequipa DTU 5 trypamastigotes assessed as change in ratio of serum […] to GPT level at 100 mg/kg, po once daily for 5 consecutive days starting from day 10 post infection measured on day 127 post infection by biochemical analysis relative to control. It is filed as toxicity, organism-based. As to conditions: in vivo.

Activity calls are given as the source filed them. The calls are words filed in the database; no cut-off is given here.

With `O=C(Cn1ccnc1[N+](=O)[O-])NCc1ccccc1` [BENZNIDAZOLE], the Activity is 70% with Trypanosoma cruzi [1]; 33% in the series on Trypanosoma cruzi [3]; 33% with Trypanosoma cruzi [4]; “<= 30%” with Mus musculus [6]; “<= 30%” in the series on Mus musculus [7]; under 10% in the series on Mus musculus [8]. In addition, the Activity result with Mus musculus [9] is on record as “<= 20%”; in the series with Mus musculus [10] it was “<= 10%”. Also, in the series on Trypanosoma cruzi [2], the outcome was inactive. In addition, the outcome in the series on Trypanosoma cruzi [5] was Active.
On to `COc1ccc(C(=O)CCN2CCN(c3ccc([N+](=O)[O-])cc3)CC2)cc1`, for which the Activity is reported as under 10% in the series with Mus musculus [11] and “<= 20%” in the series with Mus musculus [12].
Consider `COc1ccc(C(=O)CCN2CCN(c3ccc(Cl)cc3)CC2)cc1`, for which the Activity with Trypanosoma cruzi [13] came to 78%; with Trypanosoma cruzi [14], 78%; in the series with Trypanosoma cruzi [15], 89%; with Trypanosoma cruzi [16], 12%.
Take `COc1ccc(C(=O)CCN2CCN(c3ccc(F)cc3)CC2)cc1`: in the series with Mus musculus [17], the Activity is on record as under 10%.

Values taken from ChEMBL document CHEMBL4118256, “Second Generation of Mannich Base-Type Derivatives with in Vivo Activity against Trypanosoma cruzi” (J Med Chem, 2018).
